This is an account of results in ChEMBL document CHEMBL1150578, “Potent antiviral potamogetonyde and potamogetonol, new furanoid labdane diterpenes from Potamogeton malaianus” (J Nat Prod, 2001).

As usually defined, the IC50 is the concentration that inhibits the measured activity by half. Broadly, the MIC is the smallest concentration in the dilution series that meets the test's criterion for growth inhibition.

In brackets after ≈: the same amount, converted by molar mass.

Assay [1] relates to Human alphaherpesvirus 1. The assay can be described thus: Antiviral activity against HSV1 infected in african green monkey Vero cells after 72 hrs by SRB assay. The assay is classed as functional, organism-based. Conditions: Human alphaherpesvirus 1, Vero. The procedure, abridged: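 HSV-1 (30 PFU) added to wells with test samples (final 20–50 µg/mL), then Vero cells plated at 1 × 10^5 cells/mL. Vero cells grown in MEM with 10% heat-inactivated FBS and antibiotics. Incubated 72 h at 37 °C, 5% CO2. Cells then fixed and stained, and OD read at 510 nm. Acyclovir was the reference.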

Assay [2] in a line: Cytotoxicity against Spodoptera frugiperda Sf9 cells after 24 hrs by MTT assay. In kind it is functional, cell-based. Conditions: Sf9, 24 h. The procedure, abridged:
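Seeded 4 × 10^3 cells/well and left 48 h to attach. Exposed 24 h to 1:2 serial dilutions from 200 to 1.56 µg/mL (top dose in 1% DMSO) with penicillin/streptomycin. Then 24 h recovery in fresh medium. MTT 4 h, formazan dissolved in DMSO/glycine buffer pH 10.5, OD 570 nm. Four wells per point; IC50 by metabolic competence.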
(In general: Tetrazolium assays rely on reduction of a dye to a coloured formazan, in cell work by metabolically active cells.)

Assay [3] in a line: Cytotoxicity against Aedes albopictus C6/36 cells after 24 hrs by MTT assay. In kind it is functional, cell-based. Conditions: C6/36, 24 h. The procedure, abridged: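 C6/36 cells in MEM with 10% FCS and 1.1 g/L Na2CO3, at 28 °C, antibiotic-free stock. Seeded 1.6 × 10^4 cells/well and left 48 h to attach. Exposed 24 h to 1:2 serial dilutions from 200 to 1.56 µg/mL (top dose in 1% DMSO) with penicillin/streptomycin. Then 24 h recovery in fresh medium. MTT 4 h, formazan dissolved in DMSO/glycine buffer pH 10.5, OD 570 nm. Four wells per point; IC50 by metabolic competence.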

In assay [4] the test system is Mycobacterium tuberculosis. Description: Antimycobacterial activity against Mycobacterium tuberculosis H37Ra by microplate alamar blue assay. In kind it is functional.
Assay [5] deals with KB. The assay can be described thus: Cytotoxicity against human KB cells by SRB assay. In kind it is functional, cell-based. (The SRB assay estimates cell density from bound dye.)
Assay [6] can be described thus: Cytotoxicity against human BC cells by SRB assay. The assay is classed as functional, cell-based.
Assay [7] has as its system Vero. The assay can be described thus: Cytotoxicity against african green monkey Vero cells by SRB assay. The assay is classed as cell-based. Conditions: Chlorocebus sabaeus.

Consider `C=C1CC[C@@H]2[C@](C)(COC(C)=O)CCC[C@@]2(CO)[C@@H]1CCc1ccoc1` [POTAMOGETONOL], for which the half-inhibitory concentration (IC50) is 3 µg/mL (≈ 8.32 µM) in assay [1]; 23 µg/mL (≈ 63.8 µM) in assay [2]; 43 µg/mL (≈ 119 µM) in assay [3]; greater than 20 µg/mL in assay [5]; greater than 20 µg/mL in assay [6]; 28 µg/mL (≈ 77.7 µM) in assay [7]. In assay [4], this compound registered an MIC of 50 µg/mL (≈ 139 µM).
The compound `NNC(=O)c1ccncc1` [ISONIAZID] came in with an MIC in assay [4] of 0.04 µg/mL (≈ 0.292 µM).
Consider `C=C1CC[C@@H]2[C@@]3(C)CCC[C@@]2(C(=O)OC3)[C@@H]1CCc1ccoc1` [POTAMOGETONIN], for which the IC50 in assay [1] is greater than 20 µg/mL; in assay [2] it was 15 µg/mL (≈ 47.7 µM); in assay [3], 22 µg/mL (≈ 70 µM); in assay [5], greater than 20 µg/mL; in assay [6], greater than 20 µg/mL; in assay [7], greater than 50 µg/mL. In assay [4], 100 µg/mL (≈ 318 µM) was the least that counted as inhibitory (MIC).
For `C=C1CC[C@@H]2[C@@]3(C)CCC[C@@]2(C(=O)OC3)[C@@H]1CC(=O)c1ccoc1`, the half-maximal inhibitory concentration (IC50) in assay [1] was greater than 20 µg/mL; in assay [2], 26 µg/mL (≈ 79.2 µM); in assay [3], 72 µg/mL (≈ 219 µM); in assay [5], greater than 20 µg/mL; in assay [6], greater than 20 µg/mL; in assay [7], greater than 50 µg/mL. In assay [4], this compound yielded an MIC of 100 µg/mL (≈ 304 µM).
For `CO[C@@]12[C@H](COC(N)=O)C3=C(C(=O)C(C)=C(N)C3=O)N1C[C@@H]1N[C@@H]12` [MITOMYCIN], the IC50 in assay [2] and in assay [3] was 3 µg/mL (≈ 8.97 µM) each time.
On to `Cc1c2ccncc2c(C)c2c1[nH]c1ccccc12` [ELLIPTECINE], for which the IC50 turned out to be 0.1 µg/mL (≈ 0.406 µM) in assay [5], 0.1 µg/mL (≈ 0.406 µM) in assay [6] and 0.4 µg/mL (≈ 1.62 µM) in assay [7].
In assay [1], `Nc1nc2c(ncn2COCCO)c(=O)[nH]1` [ACYCLOVIR] registered an IC50 of 2 µg/mL (≈ 8.88 µM).
For the compound `C=C1CC[C@@H]2[C@](C)(COC(C)=O)CCC[C@@]2(C=O)[C@@H]1CCc1ccoc1` [POTAMOGETONYDE], the concentration for half-maximal inhibition (IC50) in assay [1] was 8 µg/mL (≈ 22.3 µM); in assay [2], 11 µg/mL (≈ 30.7 µM); in assay [3] it was 30 µg/mL (≈ 83.7 µM); in assay [5], greater than 20 µg/mL; in assay [6], greater than 20 µg/mL; in assay [7], 31 µg/mL (≈ 86.5 µM). The MIC in assay [4] was 100 µg/mL (≈ 279 µM).
Take `NC[C@H]1O[C@H](O[C@H]2[C@H](O)[C@@H](O[C@H]3O[C@H](CO)[C@@H](O)[C@H](N)[C@H]3O)[C@H](N)C[C@@H]2N)[C@H](O)[C@@H](O)[C@@H]1O.O=S(=O)(O)O` [KANAMYCIN SULFATE]: 2 µg/mL was the least that counted as inhibitory in assay [4] (MIC).
